Sampled rows, rich in hits. Any-hit rate of the full collection: about 1.7%.
HCV core dimer: HCV core protein dimerization inhibition; TR-FRET GST/Flag-core106 dimerization, 1536-well; actives 0.33% (n = 300,000); inhibition, % at 5 µM;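 active = inhibition above the mean of all tested compounds plus 3 SD, set per screening campaign, cut at about 45% in these data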
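Material: Tagged HCV core106 pair (GST and Flag) | Amount: GST-core106 13.5 nM, Flag-core106 17 nM | Medium: KF-containing HEPES buffer, pH 7.45, DTT, CHAPS, BSA | Reagent: Eu donor and XL665 acceptor anti-tag antibodies | Schedule: 4 h at 22.5 °C | Technique: Time-resolved FRET, ex 340 nm, em 617 and 671 nm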
PP1 counter: counter-screen for PP5 inhibitors: inhibitors of human PP1-alpha; P62136; purified PP1alpha, OMFP fluorescence; inhibition, % at 6.7 µM; actives 0.9% (n = 320,000); AID 2235;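 active = inhibition above the mean inhibition of all tested compounds plus 3 SD, computed separately for each screening campaign, cut at about 15% in these data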
PP5 primary: PP5 (human) phosphatase inhibition. actives 0.18% (n = 320,000). P53041. purified PP5c, OMFP substrate fluorescence. inhibition, % at 6.7 µM;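 active = inhibition above the campaign's mean inhibition across all tested compounds plus 3 SD, cut at about 9.5% in these data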;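 also: 0% = DMSO only and 100% = 100 µM cantharidin control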
Target sequence (P53041 whole entry, looked up): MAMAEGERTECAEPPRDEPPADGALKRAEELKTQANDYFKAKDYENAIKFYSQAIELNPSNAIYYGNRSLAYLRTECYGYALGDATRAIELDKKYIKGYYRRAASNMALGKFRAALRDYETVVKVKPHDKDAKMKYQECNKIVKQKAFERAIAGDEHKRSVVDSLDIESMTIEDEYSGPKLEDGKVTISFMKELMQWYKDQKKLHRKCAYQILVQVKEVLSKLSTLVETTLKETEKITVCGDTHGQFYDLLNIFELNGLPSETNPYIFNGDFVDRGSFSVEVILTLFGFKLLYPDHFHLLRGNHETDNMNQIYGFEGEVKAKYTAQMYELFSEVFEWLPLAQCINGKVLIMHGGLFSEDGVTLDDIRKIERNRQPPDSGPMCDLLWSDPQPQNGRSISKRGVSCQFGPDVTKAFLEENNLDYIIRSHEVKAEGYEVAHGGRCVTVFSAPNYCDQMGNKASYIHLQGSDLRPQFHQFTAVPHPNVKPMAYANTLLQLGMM
ZTA DNA inh: ZTA (EBV) inhibition in EBNA-1 counter-screen. P03206. ZTA-DNA binding, fluorescence polarization. inhibition, % at 11 µM. actives 0.15% (n = 320,000). AID 2234; in the data active = inhibition above about 33%
EBNA-1 inhibitor: blocks EBNA-1 binding to DNA; EBNA-1 DNA binding, fluorescence polarization; inhibition, % at 14.8 µM; actives 0.34% (n = 300,000); in the data active = inhibition above about 28%
PP1 inh confirm: confirmation of human PP1 phosphatase inhibitors; actives 52% (n = 1,900); purified PP1alpha, OMFP substrate fluorescence; shares compounds with PP1 counter; inhibition, % at 6.7 µM; AID 2358;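 active = mean PP1 inhibition above a set limit taken from the earlier primary screen, cut at about 15% in these data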
PP5 counter: counter-screen for PP1 inhibitors: human PP5 phosphatase inhibition. shares compounds with PP1 counter. purified PP5c, OMFP fluorescence. inhibition, % at 6.7 µM. actives 4% (n = 1,900). AID 2360;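 active = mean PP5 inhibition over triplicate wells above about 9.5% taken from the earlier PP1 screen, limit read from the data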
Active calls of the source: *; / = not tested or not shown.

SMILES	HCV core dimer	PP1 counter	PP5 primary	ZTA DNA inh	EBNA-1 inhibitor	PP1 inh confirm	PP5 counter
O=[N+]([O-])c1cc(CN2CCN(c3cccc(C(F)(F)F)c3)CC2)c2cccnc2c1O	22.5	17.6*	4.9	11.1	9.7	23.8*	-1.4
O=C(Nc1cccnc1)c1ccc2nc(-c3ccccc3)c(-c3ccccc3)nc2c1	6.3	0.8	4.8	-3.4	-0.8	/	/
O=C(c1cc(-c2ccc(Br)cc2)nc2ccccc12)N1CCC1	10.3	19.8*	-0.1	11.0	-1.8	-22.9	-3.6
CCOc1ccc2nc3c(cc2c1)CN(CCCO)C(=NCCOC)S3	29.4	0.8	0.3	2.6	5.2	/	/
O=S(=O)(NCc1ccc(F)cc1)c1ccc(Br)cc1Br	/	-0.5	3.2	-2.2	/	/	/
O=C1CN(C(=O)NCC(=O)N[C@@H](C(=O)O)c2ccccc2)c2ccccc2N1	-6.4	17.7*	0.0	-0.6	-13.4	-2.4	-4.2
Cc1n[nH]c(C)c1CCNC(=O)C1CCC(=O)N(CCc2cccc(F)c2)C1 (stereo not given)	8.0	-4.7	1.0	2.9	-2.1	/	/
Cc1cc(N2C(=O)C(O)=C(C(=O)c3cc4ccccc4o3)C2c2ccc(OC(C)C)cc2)no1 (stereo not given)	-4.0	22.6*	0.2	12.7	8.0	33.5*	-1.6
Cc1c(CCOC(=O)C23CC4(C)CC(C)(CC(C)(C4)C2)C3)sc[n+]1CC(=O)c1ccccc1	-4.8	21.4*	4.0	-20.7	6.2	-0.7	4.9
COc1ccccc1OCCCOc1ccc(/C=C2\SC(=O)NC2=O)cc1OC	18.0	12.7	2.5	7.0	10.9	/	/
CC(=O)c1ccc(NC(=O)c2ccc3nc(-c4ccco4)c(-c4ccco4)nc3c2)cc1	78.1*	33.5*	-2.5	3.2	25.6	24.9*	7.9
O=C(Nc1nc(-c2nc3ccccc3s2)cs1)C1CC1	-18.5	23.9*	1.5	3.9	6.3	25.9*	0.4
O=C(c1ccc2nc(-c3ccco3)c(-c3ccco3)nc2c1)N1CCN(c2ncccn2)CC1	62.5*	32.6*	2.2	9.2	8.3	8.3	5.6
CCCn1c(=O)c(C(=O)NNC(=O)c2ccccc2[N+](=O)[O-])c(O)c2ccccc21	-8.6	19.9*	3.5	9.4	3.2	18.3*	-5.0
CCN(CC)c1ccc(-c2nn3c(-c4n[nH]c5c4CCC5)nnc3s2)cc1	39.2	21.8*	4.5	3.2	-7.1	30.8*	1.2
Cc1c(Cl)cccc1NC(=S)NCCC(c1ccccc1)c1ccccc1	7.9	6.3	1.4	11.8	3.9	/	/
O=C(/C=C/c1ccco1)Nc1nc(-c2ccccn2)cs1	16.7	32.5*	2.2	-0.2	-5.2	39.8*	-2.0
CCCC(=O)NC(c1ccc(C)cc1)c1ccc2cccnc2c1O (stereo not given)	8.2	23.1*	1.9	-10.2	-5.2	18.2*	-3.0
CCN(c1cccc(C)c1)S(=O)(=O)c1cc2c3c(c1)CCC(=O)N3CCC2	-1.4	-1.7	0.9	0.8	8.5	/	/
N#Cc1ccc(C23CC4(C2)[C@H](CN(Cc2cccnc2)[C@@H]4c2ccccc2)C3c2ccccc2)cc1 (stereo not given in full)	40.2	20.4*	2.1	-9.5	0.9	17.3*	-1.6
N#CCC(=O)Nc1ccc(C(=O)OCC(=O)NC2CCCCCC2)cc1	/	-1.9	0.8	0.9	/	/	/
CCCc1cc(-c2ccc3c(c2)COc2c4ccccc4nn2-3)on1	3.8	18.3*	2.3	9.3	14.7	19.4*	-1.0
CC1(C)C[C@H]2C3=CCC4[C@@]5(C)CC[C@H](O)[C@](C)(CO)C5CC[C@@]4(C)[C@]3(C)C[C@H]3O[C@@H]1[C@H](O)[C@]32CO (stereo not given in full)	/	-2.6	1.0	7.2	/	/	/
NC(=O)[C@H]1CC2(CC(c3cccc(NC(=O)CC(c4ccccc4)c4ccccc4)c3)=NO2)CN1C(=O)c1ccccc1C(=O)c1ccccc1 (stereo not given in full)	46.3*	19.2*	2.6	1.4	-12.6	11.7	0.2
Cc1cc(Cl)ccc1NC(=S)NCCC(c1ccccc1)c1ccccc1	23.3	18.1*	-1.0	-10.8	-9.9	-1.7	0.7
O=[N+]([O-])c1cc(CN2CCCC2)c2cccnc2c1O	-4.0	18.1*	2.8	-14.5	-1.5	4.5	-0.9

Screening data: PubChem, The Scripps Research Institute Molecular Screening Center
